What was measured:
Type in all cases: functional
[1] = Growth inhibition of human NCI-ADR-RES cells at 10 uM after 48 hrs by SRB assay; settings: read-out: GI
Summary of the method: (§1)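 NCI-60 primary one-dose screen run at the US NCI, with human tumour lines from nine cancer types. Compound added once at 10^-5 M, followed by 48 h incubation. End point was sulforhodamine B protein staining read spectrophotometrically. Result given as percent growth of treated cells against untreated controls, reported as % growth inhibition.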

M14 = experiment: Growth inhibition of human M14 cells at 10 uM after 48 hrs by SRB assay; settings: M14, 48 h, read-out: GI; summary of the method: as §1
PC-3 = experiment: Growth inhibition of human PC3 cells at 10 uM after 48 hrs by SRB assay; settings: PC-3, 48 h, read-out: GI; summary of the method: as §1
786-0 = experiment: Growth inhibition of human 786-0 cells at 10 uM after 48 hrs by SRB assay; settings: 786-0, 48 h, read-out: GI
Summary of the method: (§2)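 NCI primary one-dose screen. A single concentration of 10^-5 M was added to the cell culture, followed by 48 h incubation and an SRB protein-dye endpoint read spectrophotometrically. Results are growth percentage relative to untreated control cells, reported as % growth inhibition.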

DU-145 = experiment: Growth inhibition of human DU145 cells at 10 uM after 48 hrs by SRB assay; settings: DU-145, 48 h, read-out: GI; summary of the method: as §1
KM12 = experiment: Growth inhibition of human KM12 cells at 10 uM after 48 hrs by SRB assay; settings: KM12, 48 h, read-out: GI; summary of the method: as §1
[2] = Growth inhibition of human BT549 cells at 10 uM after 48 hrs by SRB assay; settings: BT-549, 48 h, read-out: GI; summary of the method: as §2
A498 = experiment: Growth inhibition of human A498 cells at 10 uM after 48 hrs by SRB assay; settings: A498, 48 h, read-out: GI; summary of the method: as §2
[3] = Growth inhibition of human HCT15 cells at 10 uM after 48 hrs by SRB assay; settings: HCT-15, 48 h, read-out: GI; summary of the method: as §1
[4] = Growth inhibition of human UACC257 cells at 10 uM after 48 hrs by SRB assay; settings: UACC-257, 48 h, read-out: GI; summary of the method: as §1
SN12C = experiment: Growth inhibition of human SN12C cells at 10 uM after 48 hrs by SRB assay; settings: read-out: GI; summary of the method: as §1
RPMI-8226 = experiment: Growth inhibition of human RPMI8226 cells at 10 uM after 48 hrs by SRB assay; settings: RPMI-8226, 48 h, read-out: GI; summary of the method: as §1
SK-OV-3 = experiment: Growth inhibition of human SKOV3 cells at 10 uM after 48 hrs by SRB assay; settings: SK-OV-3, 48 h, read-out: GI; summary of the method: as §1
SW-620 = experiment: Growth inhibition of human SW620 cells at 10 uM after 48 hrs by SRB assay; settings: SW-620, 48 h, read-out: GI; summary of the method: as §1
MCF7 = experiment: Growth inhibition of human MCF7 cells at 10 uM after 48 hrs by SRB assay; settings: MCF7, 48 h, read-out: GI; summary of the method: as §1
[5] = Growth inhibition of human RXF393 cells at 10 uM after 48 hrs by SRB assay; settings: RXF 393, 48 h, read-out: GI; summary of the method: as §1
MDA-MB-468 = experiment: Growth inhibition of human MDA-MB-468 cells assessed as cell growth at 10 uM after 48 hrs by SRB assay; settings: MDA-MB-468, 48 h, read-out: GI; summary of the method: as §1
[6] = Growth inhibition of human OVCAR3 cells at 10 uM after 48 hrs by SRB assay; settings: OVCAR-3, 48 h, read-out: GI; summary of the method: as §1
NCI-H522 = experiment: Growth inhibition of human NCI-H522 cells at 10 uM after 48 hrs by SRB assay; settings: NCI-H522, 48 h, read-out: GI; summary of the method: as §1
TK-10 = experiment: Growth inhibition of human TK10 cells at 10 uM after 48 hrs by SRB assay; settings: TK-10, 48 h, read-out: GI; summary of the method: as §1
SNB-19 = experiment: Growth inhibition of human SNB19 cells at 10 uM after 48 hrs by SRB assay; settings: SNB-19, 48 h, read-out: GI; summary of the method: as §1
[7] = Growth inhibition of human UACC62 cells at 10 uM after 48 hrs by SRB assay; settings: UACC-62, 48 h, read-out: GI; summary of the method: as §1
NCI-H23 = experiment: Growth inhibition of human NCI-H23 cells at 10 uM after 48 hrs by SRB assay; settings: NCI-H23, 48 h, read-out: GI; summary of the method: as §1
U-251 = experiment: Growth inhibition of human U251 cells at 10 uM after 48 hrs by SRB assay; settings: U-251, 48 h, read-out: GI; summary of the method: as §1
[8] = Growth inhibition of human OVCAR5 cells at 10 uM after 48 hrs by SRB assay; settings: OVCAR-5, 48 h, read-out: GI; summary of the method: as §1
SK-MEL-28 = experiment: Growth inhibition of human SK-MEL-28 cells at 10 uM after 48 hrs by SRB assay; settings: SK-MEL-28, 48 h, read-out: GI; summary of the method: as §1
Malme-3M = experiment: Growth inhibition of human MALME-3M cells at 10 uM after 48 hrs by SRB assay; settings: read-out: GI; summary of the method: as §1
HT-29 = experiment: Growth inhibition of human HT-29 cells at 10 uM after 48 hrs by SRB assay; settings: HT-29, 48 h, read-out: GI; summary of the method: as §1
HCT-116 = experiment: Growth inhibition of human HCT116 cells at 10 uM after 48 hrs by SRB assay; settings: HCT-116, 48 h, read-out: GI; summary of the method: as §1
NCI-H322M = experiment: Growth inhibition of human NCI-H322M cells at 10 uM after 48 hrs by SRB assay; settings: read-out: GI; summary of the method: as §1
SR = experiment: Growth inhibition of human SR cells at 10 uM after 48 hrs by SRB assay; settings: read-out: GI; summary of the method: as §1
K562 = experiment: Growth inhibition of human K562 cells at 10 uM after 48 hrs by SRB assay; settings: K562, 48 h, read-out: GI; summary of the method: as §1
A549 = experiment: Growth inhibition of human A549 cells at 10 uM after 48 hrs by SRB assay; settings: A549, 48 h, read-out: GI; summary of the method: as §2
ACHN = experiment: Growth inhibition of human ACHN cells at 10 uM after 48 hrs by SRB assay; settings: read-out: GI; summary of the method: as §2
MDA-MB-435 = experiment: Growth inhibition of human MDA-MB-435 cells at 10 uM after 48 hrs by SRB assay; settings: MDA-MB-435, 48 h, read-out: GI; summary of the method: as §1
SK-MEL-2 = experiment: Growth inhibition of human SK-MEL-2 cells at 10 uM after 48 hrs by SRB assay; settings: SK-MEL-2, 48 h, read-out: GI; summary of the method: as §1
SF-268 = experiment: Growth inhibition of human SF268 cells at 10 uM after 48 hrs by SRB assay; settings: SF-268, 48 h, read-out: GI; summary of the method: as §1
T47D = experiment: Growth inhibition of human T47D cells at 10 uM after 48 hrs by SRB assay; settings: read-out: GI; summary of the method: as §1
[9] = Growth inhibition of human SF539 cells at 10 uM after 48 hrs by SRB assay; settings: SF-539, 48 h, read-out: GI; summary of the method: as §1

With `Cc1ccc(-c2nc3ccc(Cl)cc3c(=O)n2NC(=O)CNN)cc1` the inhibition of growth at 10 µM [1] was 24%, the inhibition of growth at 10 µM (M14) was 17% and the inhibition of growth at 10 µM (PC-3) was 33%. The inhibition of growth at 10 µM (786-0) was 22%, the inhibition of growth at 10 µM (DU-145) was 28% and the inhibition of growth at 10 µM (KM12) was 21%. It also gave an inhibition of growth at 10 µM [2] of less than 10%, an inhibition of growth at 10 µM (A498) of 46% and an inhibition of growth at 10 µM [3] of 16%. It also gave an inhibition of growth at 10 µM [4] of 23%, an inhibition of growth at 10 µM (SN12C) of 33% and an inhibition of growth at 10 µM (RPMI-8226) of 13%. For the same compound, the inhibition of growth at 10 µM (SK-OV-3) was 84%, the inhibition of growth at 10 µM (SW-620) was 28% and the inhibition of growth at 10 µM (MCF7) was 22%. The inhibition of growth at 10 µM [5] was 11%, the inhibition of growth at 10 µM (MDA-MB-468) was less than 10% and the inhibition of growth at 10 µM [6] was 45%. The inhibition of growth at 10 µM (NCI-H522) was 61%, the inhibition of growth at 10 µM (TK-10) was 61% and the inhibition of growth at 10 µM (SNB-19) was 22%. For the same compound, the inhibition of growth at 10 µM [7] was 18%, the inhibition of growth at 10 µM (NCI-H23) was 13% and the inhibition of growth at 10 µM (U-251) was 58%. For the same compound, the inhibition of growth at 10 µM [8] was 18%, the inhibition of growth at 10 µM (SK-MEL-28) was 23% and the inhibition of growth at 10 µM (Malme-3M) was 14%. It also gave an inhibition of growth at 10 µM (HT-29) of 33%, an inhibition of growth at 10 µM (HCT-116) of 46% and an inhibition of growth at 10 µM (NCI-H322M) of 29%. It also gave an inhibition of growth at 10 µM (SR) of 13%, an inhibition of growth at 10 µM (K562) of 11% and an inhibition of growth at 10 µM (A549) of 23%. It also gave an inhibition of growth at 10 µM (ACHN) of 42%, an inhibition of growth at 10 µM (MDA-MB-435) of less than 10% and an inhibition of growth at 10 µM (SK-MEL-2) of less than 10%. It also gave an inhibition of growth at 10 µM (SF-268) of 28%, an inhibition of growth at 10 µM (T47D) of 52% and an inhibition of growth at 10 µM [9] of 54%.
`Cc1ccc(-c2nc3ccc(Cl)cc3c3nnnn23)cc1` gave an inhibition of growth at 10 µM [1] of less than 10%, an inhibition of growth at 10 µM (M14) of less than 10% and an inhibition of growth at 10 µM (PC-3) of 18%. For the same compound, the inhibition of growth at 10 µM (786-0) was less than 10%, the inhibition of growth at 10 µM (DU-145) was less than 10% and the inhibition of growth at 10 µM (KM12) was less than 10%. For the same compound, the inhibition of growth at 10 µM [2] was less than 10%, the inhibition of growth at 10 µM (A498) was 11% and the inhibition of growth at 10 µM [3] was less than 10%. It also gave an inhibition of growth at 10 µM [4] of less than 10%, an inhibition of growth at 10 µM (SN12C) of 16% and an inhibition of growth at 10 µM (RPMI-8226) of less than 10%. For the same compound, the inhibition of growth at 10 µM (SK-OV-3) was 12%, the inhibition of growth at 10 µM (SW-620) was 17% and the inhibition of growth at 10 µM (MCF7) was less than 10%. It also gave an inhibition of growth at 10 µM [5] of less than 10%, an inhibition of growth at 10 µM (MDA-MB-468) of less than 10% and an inhibition of growth at 10 µM [6] of 11%. It also gave an inhibition of growth at 10 µM (NCI-H522) of 21%, an inhibition of growth at 10 µM (TK-10) of less than 10% and an inhibition of growth at 10 µM (SNB-19) of 11%. It also gave an inhibition of growth at 10 µM [7] of 18%, an inhibition of growth at 10 µM (NCI-H23) of less than 10% and an inhibition of growth at 10 µM (U-251) of less than 10%. It also gave an inhibition of growth at 10 µM [8] of less than 10%, an inhibition of growth at 10 µM (SK-MEL-28) of less than 10% and an inhibition of growth at 10 µM (Malme-3M) of less than 10%. It also gave an inhibition of growth at 10 µM (HT-29) of less than 10%, an inhibition of growth at 10 µM (HCT-116) of less than 10% and an inhibition of growth at 10 µM (NCI-H322M) of less than 10%. The inhibition of growth at 10 µM (SR) was less than 10%, the inhibition of growth at 10 µM (K562) was 11% and the inhibition of growth at 10 µM (A549) was 47%. For the same compound, the inhibition of growth at 10 µM (ACHN) was less than 10%, the inhibition of growth at 10 µM (MDA-MB-435) was 13% and the inhibition of growth at 10 µM (SK-MEL-2) was less than 10%. For the same compound, the inhibition of growth at 10 µM (SF-268) was less than 10%, the inhibition of growth at 10 µM (T47D) was 23% and the inhibition of growth at 10 µM [9] was 18%.

From ChEMBL document CHEMBL3259728, “Design, synthesis and biological evaluation of some novel substituted quinazolines as antitumor agents” (2014)
